From ChEMBL document CHEMBL2396592, “Discovery of Dap-3 polymyxin analogues for the treatment of multidrug-resistant Gram-negative nosocomial infections” (J Med Chem, 2013)
In brackets after ≈: the same amount, converted by molar mass. Where a SMILES comes first, the peptide text is derived from it. Bridges are numbered along the chain shown (N, C = ends). [ ]: non-standard residue; d: D form. The star is where a group is joined. X16 = COc1cc(C(=O)*)cc(-c2ccccc2)n1; X17 = O=S(=O)(c1cccc(-c2ccccc2)c1)*; X15 = N#Cc1ccc(C(=O)*)cc1-c1ccccc1; X2 = COc1ccc(C(=O)*)cc1-c1ccccc1; X3 = O=C(c1cncc(-c2ccccc2)c1)*; X6 = CC[C@H](C)CCCCC(=O)*; Dab = NCC[C@H](N)C(=O)O; Dap = NC[C@H](N)C(=O)O

Assays:
Pseudomonas aeruginosa [1] = test: Antibacterial activity against polymyxin-resistant Pseudomonas aeruginosa clinical isolate 1646 assessed as growth inhibition by broth microdilution method; format: functional
Outline: (§1)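 Test strain PA-1646 is a P. aeruginosa isolate with a mutated PmrAB two-component system. The system is constitutively active, so the modified lipid A moiety is constantly expressed on the cell surface, giving a polymyxin-resistant phenotype.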

Acinetobacter baumannii [2] = test: Antibacterial activity against polymyxin-sensitive Acinetobacter baumannii clinical isolate 3167 assessed as growth inhibition by broth microdilution method; format: functional
Acinetobacter baumannii [3] = test: Antibacterial activity against polymyxin-resistant Acinetobacter baumannii clinical isolate 1649 assessed as growth inhibition by broth microdilution method; format: functional
[4] = Cytotoxicity against human RPTEC after 24 hrs by LDH assay; format: cell-based; details: RPTEC cells, read-out: TC50
Outline: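 Primary human renal proximal tubule epithelial cells in REGM (EGF, hydrocortisone, epinephrine, insulin, T3, transferrin, gentamycin/amphotericin-B, FBS). After 72 h of growth at 37 °C, 5% CO2, cells were exposed for 24 h to aqueous compound at 100, 67, 44, 30, 20 and 13 μM. LDH release into the supernatant was measured by kit and TC50 (μM) derived, with PMB and PMBN as controls.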

Klebsiella pneumoniae = test: Antibacterial activity against polymyxin-sensitive ESBL-positive Klebsiella pneumoniae clinical isolate 3700 assessed as growth inhibition by broth microdilution method; format: functional
Escherichia coli = test: Antibacterial activity against polymyxin-sensitive Escherichia coli isolate 1 assessed as growth inhibition by broth microdilution method; format: functional
Pseudomonas aeruginosa [5] = test: Bactericidal activity against polymyxin-resistant Pseudomonas aeruginosa clinical isolate 1646; format: functional; outline: as §1
Pseudomonas aeruginosa [6] = test: Antibacterial activity against polymyxin-sensitive Pseudomonas aeruginosa 1401 assessed as growth inhibition by broth microdilution method; format: functional
Outline: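 CLSI broth microdilution MIC against P. aeruginosa 1401 (PA01) and 1402 (UC12120), the two strains used in the mouse thigh model.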

Acinetobacter baumannii [7] = test: Bactericidal activity against polymyxin-resistant Acinetobacter baumannii clinical isolate 1649; format: functional

Compound: CC(C)C[C@@H]1NC(=O)[C@@H](Cc2ccccc2)NC(=O)[C@H](CCN)NC(=O)[C@@H](NC(=O)[C@H](CN)NC(=O)[C@@H](NC(=O)[C@H](CCN)NS(=O)(=O)c2cccc(-c3ccccc3)c2)[C@@H](C)O)CCNC(=O)[C@H]([C@@H](C)O)NC(=O)[C@H](CCN)NC(=O)[C@H](CCN)NC1=O (X17-[Dab]T[Dap][Dab][Dab][dF]L[Dab][Dab]T; lactam 4-C)
- MIC (Pseudomonas aeruginosa [1]): 2 µg/mL
- MIC (Acinetobacter baumannii [2]): 1 µg/mL
- MIC (Acinetobacter baumannii [3]): 64 µg/mL
- CC50 at 24 h [4]: 42 µM
- MIC (Klebsiella pneumoniae): 0.5 µg/mL
- MIC (Escherichia coli): 0.25 µg/mL
- MBC (Pseudomonas aeruginosa [5]): 4 µg/mL (≈ 3.16 µM)
- MIC (Pseudomonas aeruginosa [6]): 0.25 µg/mL
- MBC (Acinetobacter baumannii [7]): > 64 µg/mL

Compound: CC(C)C[C@@H]1NC(=O)[C@@H](Cc2ccccc2)NC(=O)[C@H](CCN)NC(=O)[C@@H](NC(=O)[C@H](CN)NC(=O)[C@@H](NC(=O)[C@H](CCN)NC(=O)c2ccc(C#N)c(-c3ccccc3)c2)[C@@H](C)O)CCNC(=O)[C@H]([C@@H](C)O)NC(=O)[C@H](CCN)NC(=O)[C@H](CCN)NC1=O (X15-[Dab]T[Dap][Dab][Dab][dF]L[Dab][Dab]T; lactam 4-C)
- MIC (Pseudomonas aeruginosa [1]): 2 µg/mL
- MIC (Acinetobacter baumannii [2]): 0.25 µg/mL
- MIC (Acinetobacter baumannii [3]): 0.5 µg/mL
- CC50 at 24 h [4]: 39 µM
- MIC (Klebsiella pneumoniae): 0.25 µg/mL
- MIC (Escherichia coli): 0.125 µg/mL
- MBC (Pseudomonas aeruginosa [5]): 4 µg/mL (≈ 3.19 µM)
- MIC (Pseudomonas aeruginosa [6]): 0.25 µg/mL
- MBC (Acinetobacter baumannii [7]): 0.5 µg/mL (≈ 0.399 µM)

Compound: CC(C)C[C@@H]1NC(=O)[C@@H](Cc2ccccc2)NC(=O)[C@H](CCN)NC(=O)[C@@H](NC(=O)[C@H](CN)NC(=O)[C@@H](NC(=O)[C@H](CCN)NC(=O)c2cncc(-c3ccccc3)c2)[C@@H](C)O)CCNC(=O)[C@H]([C@@H](C)O)NC(=O)[C@H](CCN)NC(=O)[C@H](CCN)NC1=O (X3-[Dab]T[Dap][Dab][Dab][dF]L[Dab][Dab]T; lactam 4-C)
- MIC (Pseudomonas aeruginosa [1]): 2 µg/mL
- MIC (Acinetobacter baumannii [2]): 0.25 µg/mL
- MIC (Acinetobacter baumannii [3]): 4 µg/mL
- CC50 at 24 h [4]: 56 µM
- MIC (Klebsiella pneumoniae): 0.25 µg/mL
- MIC (Escherichia coli): 0.125 µg/mL
- MBC (Pseudomonas aeruginosa [5]): 4 µg/mL (≈ 3.25 µM)
- MIC (Pseudomonas aeruginosa [6]): 0.5 µg/mL
- MBC (Acinetobacter baumannii [7]): 4 µg/mL (≈ 3.25 µM)

Compound: CC[C@H](C)CCCCC(=O)N[C@@H](CCN)C(=O)N[C@H](C(=O)N[C@@H](CCN)C(=O)N[C@H]1CCNC(=O)[C@H]([C@@H](C)O)NC(=O)[C@H](CCN)NC(=O)[C@H](CCN)NC(=O)[C@H](CC(C)C)NC(=O)[C@@H](Cc2ccccc2)NC(=O)[C@H](CCN)NC1=O)[C@@H](C)O (X6-[Dab]T[Dab][Dab][Dab][dF]L[Dab][Dab]T; lactam 4-C)
- MIC (Pseudomonas aeruginosa [1]): 4 µg/mL
- MIC (Acinetobacter baumannii [2]): 0.25 µg/mL
- MIC (Acinetobacter baumannii [3]): 4 µg/mL
- CC50 at 24 h [4]: 27 µM
- MIC (Klebsiella pneumoniae): 0.5 µg/mL
- MIC (Escherichia coli): 0.125 µg/mL
- MBC (Pseudomonas aeruginosa [5]): 16 µg/mL (≈ 13.3 µM)
- MIC (Pseudomonas aeruginosa [6]): 0.5 µg/mL
- MBC (Acinetobacter baumannii [7]): 4 µg/mL (≈ 3.32 µM)

Compound: COc1cc(C(=O)N[C@@H](CCN)C(=O)N[C@H](C(=O)N[C@@H](CN)C(=O)N[C@H]2CCNC(=O)[C@H]([C@@H](C)O)NC(=O)[C@H](CCN)NC(=O)[C@H](CCN)NC(=O)[C@H](CC(C)C)NC(=O)[C@@H](Cc3ccccc3)NC(=O)[C@H](CCN)NC2=O)[C@@H](C)O)cc(-c2ccccc2)n1 (X16-[Dab]T[Dap][Dab][Dab][dF]L[Dab][Dab]T; lactam 4-C)
- MIC (Pseudomonas aeruginosa [1]): 1 µg/mL
- MIC (Acinetobacter baumannii [2]): 0.5 µg/mL
- MIC (Acinetobacter baumannii [3]): 4 µg/mL
- CC50 at 24 h [4]: 24 µM
- MIC (Klebsiella pneumoniae): 0.25 µg/mL
- MIC (Escherichia coli): 0.25 µg/mL
- MBC (Pseudomonas aeruginosa [5]): 1 µg/mL (≈ 0.793 µM)
- MIC (Pseudomonas aeruginosa [6]): 0.5 µg/mL
- MBC (Acinetobacter baumannii [7]): 4 µg/mL (≈ 3.17 µM)

Compound: COc1ccc(C(=O)N[C@@H](CCN)C(=O)N[C@H](C(=O)N[C@@H](CN)C(=O)N[C@H]2CCNC(=O)[C@H]([C@@H](C)O)NC(=O)[C@H](CCN)NC(=O)[C@H](CCN)NC(=O)[C@H](CC(C)C)NC(=O)[C@@H](Cc3ccccc3)NC(=O)[C@H](CCN)NC2=O)[C@@H](C)O)cc1-c1ccccc1 (X2-[Dab]T[Dap][Dab][Dab][dF]L[Dab][Dab]T; lactam 4-C)
- MIC (Pseudomonas aeruginosa [1]): 1 µg/mL
- MIC (Acinetobacter baumannii [2]): 0.5 µg/mL
- MIC (Acinetobacter baumannii [3]): 2 µg/mL
- CC50 at 24 h [4]: 27 µM
- MIC (Klebsiella pneumoniae): 0.25 µg/mL
- MIC (Escherichia coli): 0.25 µg/mL
- MBC (Pseudomonas aeruginosa [5]): 2 µg/mL (≈ 1.59 µM)
- MIC (Pseudomonas aeruginosa [6]): 0.5 µg/mL
- MBC (Acinetobacter baumannii [7]): 2 µg/mL (≈ 1.59 µM)

Compound: CC[C@H](C)CCCCC(=O)N[C@@H](CCN)C(=O)N[C@H](C(=O)N[C@@H](CN)C(=O)N[C@H]1CCNC(=O)[C@H]([C@@H](C)O)NC(=O)[C@H](CCN)NC(=O)[C@H](CCN)NC(=O)[C@H](CC(C)C)NC(=O)[C@@H](Cc2ccccc2)NC(=O)[C@H](CCN)NC1=O)[C@@H](C)O (X6-[Dab]T[Dap][Dab][Dab][dF]L[Dab][Dab]T; lactam 4-C)
- MIC (Pseudomonas aeruginosa [1]): 1 µg/mL
- MIC (Acinetobacter baumannii [2]): 0.125 µg/mL
- MIC (Acinetobacter baumannii [3]): 4 µg/mL
- CC50 at 24 h [4]: 72 µM
- MIC (Klebsiella pneumoniae): 0.125 µg/mL
- MIC (Escherichia coli): 0.125 µg/mL
- MBC (Pseudomonas aeruginosa [5]): 2 µg/mL (≈ 1.68 µM)
- MIC (Pseudomonas aeruginosa [6]): 0.5 µg/mL
- MBC (Acinetobacter baumannii [7]): 4 µg/mL (≈ 3.36 µM)
